This is an account of results in ChEMBL document CHEMBL1649328, “Assessment of pandemic and seasonal influenza A (H1N1) virus susceptibility to neuraminidase inhibitors in three enzyme activity inhibition assays” (Antimicrob Agents Chemother, 2010).

Experiment [1] has as its system Influenza A virus. Description: Ratio of IC50 for influenza A (A/Singapore/91/2009 (H1N1)) virus harboring neuraminidase H275Y mutant to IC50 for influenza A (A/Washington/29/2009 (H1N1)) virus expressing wild type enzyme by fetuin substrate based colorimetric assay. Type of experiment: functional. Summed up:
(§1)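 Colorimetric NA inhibition using a virus dilution that gave 0.4–0.8 OD549. Virus preincubated 1 h at 37°C with half-log inhibitor dilutions (0.03–1,000 nM final) in MES/CaCl2 pH 6.0 buffer. Fetuin (5.5 mg/ml final) then added for 18 h at 37°C. Released sialic acid detected by periodate oxidation and thiobarbituric acid, butanol extraction, read at 549 nm. IC50 curve-fitted, ≥2 experiments. Ratio is variant IC50 over wild-type reference IC50.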

For experiment [2], the system named is Influenza A virus. Description: Ratio of IC50 for influenza A (A/Montana/02/2009 (H1N1)) virus harboring neuraminidase H275Y mutant to IC50 for influenza A (A/Washington/29/2009 (H1N1)) virus expressing wild type enzyme by fetuin substrate based colorimetric assay. The format is functional.
Experiment [3] concerns Influenza A virus. Briefly: Antiviral activity against influenza A (A/Montana/02/2009 (H1N1)) virus harboring neuraminidase H275Y mutant after 16 to 18 hrs by fetuin substrate based colorimetric assay. The format is functional, organism-based. In short, it runs like this: (§2)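 Colorimetric NA inhibition with fetuin substrate. Virus was diluted in NA-Star buffer (26 mM MES, 4 mM CaCl2, pH 6.0) to give OD549 of 0.4–0.8 after 18 h. It was preincubated with ten half-log inhibitor dilutions (0.03–1,000 nM final) for 1 h at 37°C, then with fetuin (5.5 mg/ml final) for 16–18 h at 37°C. Released sialic acid was read at 549 nm after periodate/TBA reaction and butanol extraction. IC50 came from a Vmax·[1−x/(K+x)] fit, mean of ≥2 experiments.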

The test system of experiment [4] is Influenza A virus. Description: Ratio of IC50 for influenza A (A/Singapore/57/2009 (H1N1)) virus harboring neuraminidase H275Y mutant to IC50 for influenza A (A/Washington/29/2009 (H1N1)) virus expressing wild type enzyme by fetuin substrate based colorimetric assay. Type of experiment: functional. In short, it runs like this:
as §1

Experiment [5] concerns Influenza A virus. Briefly: Ratio of IC50 for influenza A (A/Osaka/180/2009 (H1N1)) virus harboring neuraminidase H275Y mutant to IC50 for influenza A (A/Washington/29/2009 (H1N1)) virus expressing wild type enzyme by NA-star substrate based chemiluminescent assay. Type of experiment: functional.
Experiment [6] concerns Influenza A virus. Briefly: Ratio of IC50 for influenza A (A/North Carolina/01/2009 (H1N1)) virus harboring neuraminidase H275Y mutant to IC50 for influenza A (A/Washington/29/2009 (H1N1)) virus expressing wild type enzyme by fetuin substrate based colorimetric assay. Type of experiment: functional.
The test system of experiment [7] is Influenza A virus. Description: Ratio of IC50 for influenza A (A/Hong Kong/2369/2009 (H1N1)) virus harboring neuraminidase H275Y mutant to IC50 for influenza A (A/Washington/29/2009 (H1N1)) virus expressing wild type enzyme by fetuin substrate based colorimetric assay. Type of experiment: functional.
The subject of experiment [8] is Influenza A virus. Description: Antiviral activity against influenza A (A/North Carolina/01/2009 (H1N1)) virus harboring neuraminidase H275Y mutant after 30 mins by NA-star substrate based chemiluminescent assay. Type of experiment: functional, organism-based. Summed up: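 Titrated virus in NA-Star buffer (26 mM MES, 4 mM CaCl2, pH 6.0) was preincubated with ten half-log inhibitor dilutions (0.03–1,000 nM final) for 30 min at 37°C, then with substrate for 30 min at room temperature. Accelerator solution was added and luminescence read for 0.1 s. IC50 came from a Vmax·[1−x/(K+x)] fit, mean of ≥3 experiments.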

The test system of experiment [9] is Influenza A virus. Briefly: Antiviral activity against influenza A (A/Singapore/57/2009 (H1N1)) virus harboring neuraminidase H275Y mutant after 16 to 18 hrs by fetuin substrate based colorimetric assay. The format is functional, organism-based. In short, it runs like this: as §2
For experiment [10], the system named is Influenza A virus. Description: Ratio of IC50 for influenza A (A/Montana/02/2009 (H1N1)) virus harboring neuraminidase H275Y mutant to IC50 for influenza A (A/Washington/29/2009 (H1N1)) virus expressing wild type enzyme by NA-star substrate based chemiluminescent assay. The format is functional.
Experiment [11] has as its system Influenza A virus. Briefly: Antiviral activity against influenza A (A/Washington/29/2009 (H1N1)) virus harboring neuraminidase H275Y mutant after 30 mins by MUNANA substrate based fluorometric assay. Type of experiment: functional, organism-based. Summed up:
(§3)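 Fluorometric NA inhibition with MUNANA (100 μM final). Titrated virus in NA-Star buffer (26 mM MES, 4 mM CaCl2, pH 6.0) was preincubated with ten half-log inhibitor dilutions (0.03–1,000 nM final) for 30 min at 37°C, then with substrate for 30 min at 37°C. The reaction was stopped with 0.1 M glycine in 25% ethanol, pH 10.7, and 4-methylumbelliferone was read at ex 365/em 450 nm. IC50 came from a Vmax·[1−x/(K+x)] fit, mean of ≥3 experiments.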

Experiment [12] relates to Influenza A virus. Briefly: Antiviral activity against influenza A (A/North Carolina/01/2009 (H1N1)) virus harboring neuraminidase H275Y mutant after 30 mins by MUNANA substrate based fluorometric assay. The format is functional, organism-based. In short, it runs like this: as §3
In experiment [13] the test system is Influenza A virus. Description: Ratio of IC50 for influenza A (A/Washington/29/2009 (H1N1)) virus harboring neuraminidase H275Y mutant to IC50 for influenza A (A/Washington/29/2009 (H1N1)) virus expressing wild type enzyme by NA-star substrate based chemiluminescent assay. Type of experiment: functional. Summed up: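 Chemiluminescent NA inhibition in MES 26 mM/CaCl2 4 mM buffer, pH 6.0. […] Luminescence read for 0.1 s. IC50 from the fit y = Vmax·{1 − [x/(K + x)]}, mean of ≥3 experiments. Ratio is the H275Y variant IC50 over the pandemic wild-type reference IC50.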

The subject of experiment [14] is Influenza A virus. Briefly: Ratio of IC50 for influenza A (A/Hong Kong/2369/2009 (H1N1)) virus harboring neuraminidase H275Y mutant to IC50 for influenza A (A/Washington/29/2009 (H1N1)) virus expressing wild type enzyme by MUNANA substrate based fluorometric assay. Type of experiment: functional.
The subject of experiment [15] is Influenza A virus. Description: Antiviral activity against influenza A (A/Osaka/180/2009 (H1N1)) virus harboring neuraminidase H275Y mutant after 30 mins by MUNANA substrate based fluorometric assay. Type of experiment: functional, organism-based. Summed up: as §3
The test system of experiment [16] is Influenza A virus. Briefly: Ratio of IC50 for influenza A (A/Osaka/180/2009 (H1N1)) virus harboring neuraminidase H275Y mutant to IC50 for influenza A (A/Washington/29/2009 (H1N1)) virus expressing wild type enzyme by MUNANA substrate based fluorometric assay. Type of experiment: functional.
The test system of experiment [17] is Influenza A virus. Briefly: Ratio of IC50 for influenza A (A/North Carolina/02/2009 (H1N1)) virus harboring neuraminidase H275Y mutant to IC50 for influenza A (A/Washington/10/2008 (H1N1)) virus expressing wild type enzyme by fetuin substrate based colorimetric assay. The format is functional.
Experiment [18] has as its system Influenza A virus. Description: Ratio of IC50 for influenza A (A/North Carolina/01/2009 (H1N1)) virus harboring neuraminidase H275Y mutant to IC50 for influenza A (A/Washington/29/2009 (H1N1)) virus expressing wild type enzyme by MUNANA substrate based fluorometric assay. Type of experiment: functional.
In experiment [19] the test system is Influenza A virus. Description: Ratio of IC50 for influenza A (A/Washington/29/2009 (H1N1)) virus harboring neuraminidase H275Y mutant to IC50 for influenza A (A/Washington/29/2009 (H1N1)) virus expressing wild type enzyme by fetuin substrate based colorimetric assay. The format is functional. In short, it runs like this: as §1
Experiment [20] deals with Influenza A virus. Briefly: Antiviral activity against influenza A (A/Singapore/57/2009 (H1N1)) virus harboring neuraminidase H275Y mutant after 30 mins by MUNANA substrate based fluorometric assay. Type of experiment: functional, organism-based. In short, it runs like this:
as §3

What is called IC50 is the point on the concentration scale where inhibition reaches its midpoint. Regarding `C/C=C\[C@@H]1C[C@H](C(=O)O)N[C@H]1[C@@H](NC(C)=O)[C@](C)(CCC)OC`, the “Ratio IC50” value was 1 with Influenza A virus [1]; 2 in the experiment on Influenza A virus [2]; 1 with Influenza A virus [4]; 3 with Influenza A virus [5]; 2 in the experiment on Influenza A virus [6]; 3 in the experiment on Influenza A virus [7]. Also, the “Ratio IC50” value with Influenza A virus [10] amounted to 6; with Influenza A virus [13], 5; in the experiment with Influenza A virus [14], 3; in the experiment with Influenza A virus [16] it was 5; in the experiment with Influenza A virus [17], 1; in the experiment with Influenza A virus [18], 4. Moreover, in the experiment with Influenza A virus [19], the “Ratio IC50” value was found to be 2. Also, the IC50 in the experiment on Influenza A virus [3] is 1.89 nM; in the experiment with Influenza A virus [8] it was 0.84 nM; in the experiment on Influenza A virus [9], 1.58 nM; with Influenza A virus [11] it was 1.76 nM; with Influenza A virus [12], 1.93 nM; in the experiment on Influenza A virus [15], 2.44 nM. For the same molecule, in the experiment on Influenza A virus [20], 1.39 nM corresponded to half-maximal inhibition (IC50).

As to `CCC(CC)[C@H](NC(C)=O)[C@@H]1[C@H](O)[C@@H](C(=O)O)C[C@H]1NC(=N)N` [PERAMIVIR ANHYDROUS], the “Ratio IC50” value in the experiment on Influenza A virus [1] turned out to be 1; in the experiment with Influenza A virus [2], 111; with Influenza A virus [4], 173; in the experiment on Influenza A virus [5], 93; with Influenza A virus [6], 140; in the experiment on Influenza A virus [7] it was 330. For the same molecule, the “Ratio IC50” value with Influenza A virus [10] worked out at 136; with Influenza A virus [13] it was 89; in the experiment on Influenza A virus [14], 641; in the experiment with Influenza A virus [16] it was 488; in the experiment on Influenza A virus [17], 1; in the experiment with Influenza A virus [18], 831. Besides, the “Ratio IC50” value with Influenza A virus [19] is reported as 332. Further, the IC50 with Influenza A virus [3] is 83.4 nM; in the experiment on Influenza A virus [8], 13.8 nM; with Influenza A virus [9], 84.8 nM; with Influenza A virus [11] it was 150 nM; in the experiment with Influenza A virus [12] it was 150 nM; with Influenza A virus [15], 97.6 nM. Also, 122 nM corresponded to half-maximal inhibition with Influenza A virus [20] (IC50).
